Laboratory results: ChEMBL document CHEMBL4396947, “Synthesis and characterization of novel isoform-selective IP6K1 inhibitors” (Bioorg Med Chem Lett, 2019)

Tests used:
Homo sapiens [1] = organism: Homo sapiens; assay: Inhibition of recombinant human MAPKAPK2 A399G mutant (46 to end residues) assessed as residual activity at 10 uM using KKLNRTLSVA as substrate incubated for 40 mins in presence of [gamma-33P]ATP at Km concentration by radiometric assay relative to control
[2] = target: Serine/threonine-protein kinase mTOR (Homo sapiens) (UniProt P42345); assay: Inhibition of full length recombinant human mTOR assessed as residual activity at 10 uM incubated for 40 mins in presence of [gamma-33P]ATP at Km concentration by radiometric assay relative to control
[3] = target: Epidermal growth factor receptor (Homo sapiens) (UniProt P00533); assay: Inhibition of recombinant human EGFR (696 to end residues) assessed as residual activity at 10 uM using poly (Glu,Tyr) 4:1 as substrate incubated for 40 mins in presence of [gamma-33P]ATP at Km concentration by radiometric assay relative to control
[4] = target: T1, Inositol hexakisphosphate kinase 1 (Homo sapiens, UniProt Q92551); assay: Binding affinity to IP6K1 (unknown origin) assessed as change in melting temperature at 11.1 uM by SYPRO orange dye based assay
Target sequence in this assay (Q92551 whole entry, looked up): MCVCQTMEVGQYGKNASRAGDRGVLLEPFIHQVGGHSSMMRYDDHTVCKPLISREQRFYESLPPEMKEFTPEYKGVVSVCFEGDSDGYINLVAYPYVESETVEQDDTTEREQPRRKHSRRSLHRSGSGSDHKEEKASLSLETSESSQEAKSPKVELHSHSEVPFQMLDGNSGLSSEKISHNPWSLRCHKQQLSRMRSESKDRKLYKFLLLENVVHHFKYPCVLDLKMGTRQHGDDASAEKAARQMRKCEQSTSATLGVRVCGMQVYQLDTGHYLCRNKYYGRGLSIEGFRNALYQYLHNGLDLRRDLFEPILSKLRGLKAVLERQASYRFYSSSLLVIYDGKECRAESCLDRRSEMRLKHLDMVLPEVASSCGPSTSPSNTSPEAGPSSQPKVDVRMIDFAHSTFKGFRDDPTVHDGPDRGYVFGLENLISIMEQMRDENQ

[5] = target: Protein kinase C theta type (Homo sapiens) (UniProt Q04759); assay: Inhibition of recombinant full length human PKCtheta assessed as residual activity at 10 uM using histone H1 as substrate incubated for 40 mins in presence of [gamma-33P]ATP at Km concentration by radiometric assay relative to control
[6] = target: T1, Inositol hexakisphosphate kinase 1; assay: Inhibition of IP6K1 (unknown origin) in presence of ATP at Km concentration by Cheng-Prusoff equation analysis
How it was run: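 Purified IP6K isoforms run in the ADP-Glo Max kinase assay with 1 mM ATP. Measured IC50 values converted to Ki with the Cheng-Prusoff equation.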
Target sequence in this assay (Q92551 whole entry): as the sequence (Q92551 whole entry, looked up) above

Homo sapiens [7] = organism: Homo sapiens; assay: Inhibition of recombinant full length human PI3K p120gamma R459Q mutant assessed as residual activity at 10 uM using phosphatidylinositol-4,5 bisphosphate as substrate incubated for 40 mins in presence of [gamma-33P]ATP at Km concentration by radiometric assay relative to control
[8] = target: Ribosomal protein S6 kinase alpha-4 (Homo sapiens) (UniProt O75676); assay: Inhibition of full length recombinant human MSK2 assessed as residual activity at 10 uM using GRPRTSSFAEGKK as substrate incubated for 40 mins in presence of [gamma-33P]ATP at Km concentration by radiometric assay relative to control
[9] = target: Dual specificity mitogen-activated protein kinase kinase 1 (Homo sapiens) (UniProt Q02750); assay: Inhibition of full length recombinant human MEK1 assessed as residual activity at 10 uM using inactive MAPK2 as substrate incubated for 40 mins in presence of [gamma-33P]ATP at Km concentration by radiometric assay relative to control
[10] = target: Inhibitor of nuclear factor kappa-B kinase subunit alpha (Homo sapiens) (UniProt O15111); assay: Inhibition of human full length recombinant IKKalpha assessed as residual activity at 10 uM using peptide as substrate incubated for 40 mins in presence of [gamma-33P]ATP at Km concentration by radiometric assay relative to control
[11] = target: Serine/threonine-protein kinase Nek2 (Homo sapiens) (UniProt P51955); assay: Inhibition of full length recombinant human NEK2 assessed as residual activity at 10 uM using myelin basic protein as substrate incubated for 40 mins in presence of [gamma-33P]ATP at Km concentration by radiometric assay relative to control
[12] = target: Ephrin type-A receptor 5 (Homo sapiens) (UniProt P54756); assay: Inhibition of recombinant human EPHA5 (655 to 956 residues) assessed as residual activity at 10 uM using poly (Glu,Tyr) 4:1 as substrate incubated for 40 mins in presence of [gamma-33P]ATP at Km concentration by radiometric assay relative to control
[13] = target: SRSF protein kinase 1 (Homo sapiens) (UniProt Q96SB4); assay: Inhibition of recombinant human SRPK1 (2 to end residues) assessed as residual activity at 10 uM using RSRSRSRSRSRSRSR as substrate incubated for 40 mins in presence of [gamma-33P]ATP at Km concentration by radiometric assay relative to control
[14] = target: Casein kinase II subunit alpha' (Homo sapiens) (UniProt P19784); assay: Inhibition of recombinant full length human CK2alpha2 assessed as residual activity at 10 uM using RRRDDDSDDD as substrate incubated for 40 mins in presence of [gamma-33P]ATP at Km concentration by radiometric assay relative to control
[15] = target: CDK7/Cyclin H/MNAT1 (Homo sapiens) (UniProt P51946+P50613+P51948); assay: Inhibition of human full length recombinant CDK7/cyclinH/MAT1 assessed as residual activity at 10 uM using peptide as substrate incubated for 40 mins in presence of [gamma-33P]ATP at Km concentration by radiometric assay relative to control; type: protein-complex assay
[16] = target: PI3-kinase p110-alpha/p85-alpha (Homo sapiens) (UniProt P27986+P42336); assay: Inhibition of recombinant full length human PI3K p110alpha/p85alpha assessed as residual activity at 10 uM incubated for 40 mins using phosphatidylinositol-4,5 bisphosphate as substrate in presence of [gamma-33P]ATP at Km concentration by radiometric assay relative to control; type: protein-complex assay
[17] = target: Tyrosine-protein kinase ABL1 (Homo sapiens) (UniProt P00519); assay: Inhibition of human recombinant ABL (27 to end residues) assessed as residual activity at 10 uM using EAIYAAPFAKKK as substrate incubated for 40 mins in presence of [gamma-33P]ATP at Km concentration by radiometric assay relative to control
[18] = target: Cyclin-dependent kinase 1/cyclin B1 (Homo sapiens) (UniProt P06493+P14635); assay: Inhibition of human full length recombinant CDK1/cyclinB assessed as residual activity at 10 uM using Histone H1 as substrate incubated for 40 mins in presence of [gamma-33P]ATP at Km concentration by radiometric assay relative to control; type: protein-complex assay
[19] = target: CDK2/Cyclin A2 (Homo sapiens) (UniProt P24941+P20248); assay: Inhibition of human full length recombinant CDK2/cyclinA assessed as residual activity at 10 uM using Histone H1 as substrate incubated for 40 mins in presence of [gamma-33P]ATP at Km concentration by radiometric assay relative to control; type: protein-complex assay
[20] = target: Insulin-like growth factor 1 receptor (Homo sapiens) (UniProt P08069); assay: Inhibition of human recombinant IGF1R (959 to end residues) assessed as residual activity at 10 uM using KKKSPGEYVNIEF as substrate incubated for 40 mins in presence of [gamma-33P]ATP at Km concentration by radiometric assay relative to control
[21] = target: CDK9/cyclin T1 (Homo sapiens) (UniProt O60563+P50750); assay: Inhibition of recombinant full length human CDK9/CyclinT1 assessed as residual activity at 10 uM using KTFCGTPEYLAPE as substrate incubated for 40 mins in presence of [gamma-33P]ATP at Km concentration by radiometric assay relative to control; type: protein-complex assay

Ephrin type-A receptor 5 (Homo sapiens), sequence (P54756 whole entry, the tested form may be a part): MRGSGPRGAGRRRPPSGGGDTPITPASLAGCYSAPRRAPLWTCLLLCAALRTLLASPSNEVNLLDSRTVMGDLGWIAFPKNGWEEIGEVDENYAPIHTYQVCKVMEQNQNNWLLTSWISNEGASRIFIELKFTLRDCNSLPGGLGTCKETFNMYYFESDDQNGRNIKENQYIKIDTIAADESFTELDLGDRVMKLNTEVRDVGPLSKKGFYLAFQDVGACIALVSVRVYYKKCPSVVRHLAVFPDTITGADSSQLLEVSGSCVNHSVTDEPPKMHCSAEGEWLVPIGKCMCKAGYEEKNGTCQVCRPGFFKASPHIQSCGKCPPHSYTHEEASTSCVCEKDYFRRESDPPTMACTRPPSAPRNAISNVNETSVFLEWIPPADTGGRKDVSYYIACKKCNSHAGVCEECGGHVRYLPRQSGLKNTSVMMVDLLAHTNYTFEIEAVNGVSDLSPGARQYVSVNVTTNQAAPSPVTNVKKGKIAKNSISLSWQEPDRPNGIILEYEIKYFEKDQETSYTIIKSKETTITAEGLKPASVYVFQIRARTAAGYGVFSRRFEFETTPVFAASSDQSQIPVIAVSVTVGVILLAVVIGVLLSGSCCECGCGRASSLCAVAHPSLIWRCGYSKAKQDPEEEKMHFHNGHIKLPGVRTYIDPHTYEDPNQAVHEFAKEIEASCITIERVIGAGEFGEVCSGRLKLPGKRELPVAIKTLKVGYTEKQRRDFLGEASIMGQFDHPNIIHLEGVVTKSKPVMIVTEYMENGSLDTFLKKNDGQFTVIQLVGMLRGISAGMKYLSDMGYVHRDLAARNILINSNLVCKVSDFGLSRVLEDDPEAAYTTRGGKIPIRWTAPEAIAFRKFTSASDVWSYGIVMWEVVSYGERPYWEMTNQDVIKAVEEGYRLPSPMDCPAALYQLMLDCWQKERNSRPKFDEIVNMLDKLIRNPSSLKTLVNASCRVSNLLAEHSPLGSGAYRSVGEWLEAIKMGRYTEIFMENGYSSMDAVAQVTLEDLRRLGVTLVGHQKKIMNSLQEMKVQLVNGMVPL
Serine/threonine-protein kinase Nek2 (Homo sapiens), sequence (P51955 whole entry, the tested form may be a part): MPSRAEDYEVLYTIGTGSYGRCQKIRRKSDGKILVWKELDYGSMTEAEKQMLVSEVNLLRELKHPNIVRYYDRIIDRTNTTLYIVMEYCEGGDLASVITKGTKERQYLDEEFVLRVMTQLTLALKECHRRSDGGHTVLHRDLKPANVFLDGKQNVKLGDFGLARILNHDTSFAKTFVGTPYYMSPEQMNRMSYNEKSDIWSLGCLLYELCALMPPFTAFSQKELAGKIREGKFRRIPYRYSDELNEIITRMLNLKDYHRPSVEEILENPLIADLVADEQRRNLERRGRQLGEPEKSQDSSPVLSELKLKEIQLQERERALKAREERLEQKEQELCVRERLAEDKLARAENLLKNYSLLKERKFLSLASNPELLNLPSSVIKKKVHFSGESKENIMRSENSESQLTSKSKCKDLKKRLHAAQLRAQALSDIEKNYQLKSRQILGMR
Epidermal growth factor receptor (Homo sapiens), sequence (P00533 whole entry): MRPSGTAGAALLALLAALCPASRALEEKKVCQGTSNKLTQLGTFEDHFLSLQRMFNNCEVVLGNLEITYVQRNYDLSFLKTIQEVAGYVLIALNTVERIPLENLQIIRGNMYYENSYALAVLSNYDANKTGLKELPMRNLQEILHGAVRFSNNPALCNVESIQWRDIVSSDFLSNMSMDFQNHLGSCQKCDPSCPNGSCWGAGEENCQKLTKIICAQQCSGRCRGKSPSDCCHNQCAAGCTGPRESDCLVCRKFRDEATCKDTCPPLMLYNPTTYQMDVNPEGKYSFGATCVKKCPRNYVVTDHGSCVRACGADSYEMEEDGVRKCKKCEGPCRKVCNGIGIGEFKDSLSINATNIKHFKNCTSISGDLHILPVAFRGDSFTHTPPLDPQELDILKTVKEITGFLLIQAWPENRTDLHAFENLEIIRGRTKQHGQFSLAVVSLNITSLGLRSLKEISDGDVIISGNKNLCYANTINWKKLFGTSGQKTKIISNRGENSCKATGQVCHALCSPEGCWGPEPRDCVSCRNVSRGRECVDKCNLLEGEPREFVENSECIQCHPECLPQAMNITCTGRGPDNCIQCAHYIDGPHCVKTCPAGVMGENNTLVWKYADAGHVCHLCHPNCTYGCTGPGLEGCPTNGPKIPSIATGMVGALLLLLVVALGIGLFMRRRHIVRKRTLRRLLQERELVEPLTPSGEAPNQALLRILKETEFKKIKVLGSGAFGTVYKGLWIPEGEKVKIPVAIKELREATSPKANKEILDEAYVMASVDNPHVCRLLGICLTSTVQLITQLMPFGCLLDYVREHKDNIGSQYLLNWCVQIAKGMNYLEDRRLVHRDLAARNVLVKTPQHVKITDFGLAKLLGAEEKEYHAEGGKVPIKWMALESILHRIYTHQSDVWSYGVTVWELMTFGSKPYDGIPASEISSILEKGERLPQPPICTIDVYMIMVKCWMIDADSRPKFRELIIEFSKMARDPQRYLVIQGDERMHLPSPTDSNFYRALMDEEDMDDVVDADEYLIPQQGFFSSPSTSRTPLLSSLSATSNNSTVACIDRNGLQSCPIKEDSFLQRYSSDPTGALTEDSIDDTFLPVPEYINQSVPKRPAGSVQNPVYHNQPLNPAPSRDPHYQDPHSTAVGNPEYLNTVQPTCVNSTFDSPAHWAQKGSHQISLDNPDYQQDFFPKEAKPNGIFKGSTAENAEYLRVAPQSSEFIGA
Protein kinase C theta type (Homo sapiens), sequence (Q04759 whole entry, looked up): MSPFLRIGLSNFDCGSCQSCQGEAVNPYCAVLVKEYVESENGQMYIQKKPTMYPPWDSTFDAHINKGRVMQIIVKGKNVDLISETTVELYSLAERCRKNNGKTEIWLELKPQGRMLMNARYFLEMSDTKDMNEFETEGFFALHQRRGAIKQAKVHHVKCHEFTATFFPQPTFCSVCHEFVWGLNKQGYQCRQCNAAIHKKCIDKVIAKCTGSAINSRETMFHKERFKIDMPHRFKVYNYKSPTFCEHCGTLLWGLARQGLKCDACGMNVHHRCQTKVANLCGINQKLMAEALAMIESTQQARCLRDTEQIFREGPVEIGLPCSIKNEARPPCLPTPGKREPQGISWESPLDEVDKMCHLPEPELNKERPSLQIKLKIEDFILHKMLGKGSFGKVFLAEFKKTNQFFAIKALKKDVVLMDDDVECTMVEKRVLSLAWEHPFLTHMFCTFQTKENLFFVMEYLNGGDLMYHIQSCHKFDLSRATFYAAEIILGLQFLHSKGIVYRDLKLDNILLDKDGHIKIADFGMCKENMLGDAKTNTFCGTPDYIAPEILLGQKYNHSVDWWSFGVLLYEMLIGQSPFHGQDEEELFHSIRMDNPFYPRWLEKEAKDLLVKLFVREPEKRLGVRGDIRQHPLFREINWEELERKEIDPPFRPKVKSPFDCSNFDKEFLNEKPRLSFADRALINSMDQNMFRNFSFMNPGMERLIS
Casein kinase II subunit alpha' (Homo sapiens), sequence (P19784 whole entry, looked up): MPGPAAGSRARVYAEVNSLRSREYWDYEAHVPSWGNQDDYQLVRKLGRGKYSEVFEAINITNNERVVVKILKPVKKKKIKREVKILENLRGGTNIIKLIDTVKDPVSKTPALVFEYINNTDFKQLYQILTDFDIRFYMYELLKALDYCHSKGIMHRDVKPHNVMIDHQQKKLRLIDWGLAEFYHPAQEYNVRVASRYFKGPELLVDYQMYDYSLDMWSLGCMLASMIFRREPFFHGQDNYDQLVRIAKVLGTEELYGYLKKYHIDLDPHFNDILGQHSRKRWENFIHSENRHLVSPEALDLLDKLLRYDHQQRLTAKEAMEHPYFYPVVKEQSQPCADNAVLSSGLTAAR
Inhibitor of nuclear factor kappa-B kinase subunit alpha (Homo sapiens), sequence (O15111 whole entry): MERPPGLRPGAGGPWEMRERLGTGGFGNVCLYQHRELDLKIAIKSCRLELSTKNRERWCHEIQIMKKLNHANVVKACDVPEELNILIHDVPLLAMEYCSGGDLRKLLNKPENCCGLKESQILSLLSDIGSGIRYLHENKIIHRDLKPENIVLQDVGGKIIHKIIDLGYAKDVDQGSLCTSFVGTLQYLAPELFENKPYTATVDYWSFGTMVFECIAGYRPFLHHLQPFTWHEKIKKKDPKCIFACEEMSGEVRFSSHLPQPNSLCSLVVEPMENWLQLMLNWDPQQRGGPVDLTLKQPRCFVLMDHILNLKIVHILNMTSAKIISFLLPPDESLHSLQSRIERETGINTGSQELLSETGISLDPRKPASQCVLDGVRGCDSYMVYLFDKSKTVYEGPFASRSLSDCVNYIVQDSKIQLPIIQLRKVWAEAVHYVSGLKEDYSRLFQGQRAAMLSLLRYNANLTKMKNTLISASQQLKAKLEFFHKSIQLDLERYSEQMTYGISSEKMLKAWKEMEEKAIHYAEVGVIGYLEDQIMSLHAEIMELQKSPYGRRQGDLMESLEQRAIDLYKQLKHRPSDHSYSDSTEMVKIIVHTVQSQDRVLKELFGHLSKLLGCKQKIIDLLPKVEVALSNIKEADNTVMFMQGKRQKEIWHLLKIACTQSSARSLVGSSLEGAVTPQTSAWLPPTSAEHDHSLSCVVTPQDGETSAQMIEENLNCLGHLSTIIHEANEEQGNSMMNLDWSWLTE

COc1ccc2c(CCNc3nc(NCc4ccc(=O)[nH]c4)c4nc[nH]c4n3)c[nH]c2c1
Activity (Homo sapiens [1]): 102%
Activity [2]: 85%
Activity [3]: 75%
ΔTm [4]: 5.5 °C
Activity [5]: 87%
Ki [6]: 200 nM
Activity (Homo sapiens [7]): 94%
Activity [8]: 96%
Activity [9]: 11%
Activity [10]: 109%
Activity [11]: 87%
Activity [12]: 114%
Activity [13]: 91%
Activity [14]: 100%
Activity [15]: 48%
Activity [16]: 99%
Activity [17]: 90%
Activity [18]: 83%
Activity [19]: 90%
Activity [20]: 86%
Activity [21]: 79%
